Source: ChEMBL document CHEMBL1137382, “Synthesis and structure-activity relationships of carbazole sulfonamides as a novel class of antimitotic agents against solid tumors” (J Med Chem, 2006)
Calls of active or inactive are those of the source. No cut-off for these calls is given here.

Assays:
CEM (human) = assay: Antiproliferative activity against human CEM cells after 72 hrs
Bel-7402 [1] = assay: Antiproliferative activity against human Bel7402 cells after 72 hrs; type: functional, cell-based; conditions: Bel-7402, 72 h
Method in brief: (§1)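 Cells grown in RPMI-1640 with 10% heat-inactivated FCS, penicillin and streptomycin, 5% CO2, 37 °C, used in exponential growth. 5 × 10⁴ cells per well exposed to compound at 0–10 µM for 72 h at 37 °C. IC50 (concentration killing 50% of cells versus untreated controls) determined in duplicate by nonlinear regression.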

DU-145 = assay: Antiproliferative activity against human DU145 cells after 72 hrs; type: functional, cell-based; conditions: DU-145, 72 h
Method in brief: as §1

DMS-79 = assay: Antiproliferative activity against human DMS79 cells after 72 hrs; type: functional, cell-based; conditions: DMS-79, 72 h
Method in brief: as §1

[2] = Antiproliferative activity against human DND1 cells after 72 hrs; type: functional, cell-based; conditions: DND1, 72 h
Method in brief: as §1

MOLT-3 = assay: Antiproliferative activity against human Molt3 cells after 72 hrs; type: functional, cell-based; conditions: MOLT-3, 72 h
Method in brief: as §1

PC-3 = assay: Antiproliferative activity against human PC3 cells after 72 hrs; type: functional, cell-based; conditions: PC-3, 72 h
Method in brief: as §1

MCF7 [3] = assay: Antiproliferative activity against human MCF7 cells after 72 hrs; type: functional, cell-based; conditions: MCF7, 72 h
Method in brief: as §1

[4] = Toxicity ip dosed mouse; type: organism-based; conditions: in vivo
Bel-7402 [5] = assay: Reduction in tumor volume of human Bel7402 cell xenografted in nude mice at 60 mg/kg, ip; type: functional; conditions: Mus musculus, Bel-7402, ip, route intraperitoneal
Method in brief: (§2)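 Female nude mice carry sc xenografts (MCF-7, 8 × 10⁶ cells, after sc estrogen 0.25 mg/mouse 24 h before; or Bel-7402). At 90–120 mm³, mice were randomised into groups of five. Dosing ip q2d for 5–6 weeks, 100 mg/kg for MCF-7 and 60 mg/kg for Bel-7402, with a solvent control. Tumor volume from caliper width and length, mean of n = 5.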

MCF7 [6] = assay: Induction of apoptosis in human MCF7 cell line assessed as increase in cdc2 expression upto 48 hrs; type: functional, cell-based
Method in brief: (§3)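 MCF-7 cells treated at 0.022–2.2 µM, or at 0.22 µM for 0–48 h. Lysed on ice in Tris/NaCl/NP-40/PMSF/aprotinin buffer and protein measured by Bradford. Blots blocked in 5% milk/TBST and probed with monoclonal antibodies to bcl-2, p53, cdc-2 and cyclin B1, then HRP anti-mouse. Signals detected by ECL on film.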

MCF7 [7] = assay: Induction of apoptosis in human MCF7 cell line assessed as increase in P-p53 expression upto 48 hrs; type: functional, cell-based
Method in brief: as §3

MCF7 [8] = assay: Induction of apoptosis in human MCF7 cell line assessed as increase in cyclin B1 expression upto 48 hrs; type: functional, cell-based
Method in brief: as §3

MCF7 [9] = assay: Reduction in tumor volume of human MCF7 cell xenografted in nude mice at 100 mg/kg, ip; type: functional; conditions: Mus musculus, route intraperitoneal
Method in brief: as §2

MCF7 [10] = assay: Cell cycle arrest in MCF7 cells by accumulation at M phase at 0.22 to 1.1 uM after 24 hrs; type: functional, cell-based; conditions: Homo sapiens
Method in brief: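 MCF-7 cells exposed at 0.22 µM for up to 24 h. Cells trypsin/EDTA-harvested (1.5 × 10⁶), PBS-washed, RNase-treated (0.5 µg/µL final, 37 °C, 30 min), fixed in ice-cold 70% ethanol ≥12 h at 4 °C, and stained with propidium iodide (0.1 µg/µL final, 4 °C, 60 min). ≥10⁴ events analysed by flow cytometry. Mitotic arrest also scored on Giemsa-stained cytospins by chromosome spreading.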

## CCn1c2ccccc2c2cc(NS(=O)(=O)c3ccc(OC)c(OC)c3)ccc21
CEM (human)
  IC50: 2650 nM

## CCn1c2ccccc2c2cc(NS(=O)(=O)c3ccc(OC)cc3)ccc21
CEM (human)
  IC50: > 10000 nM

## CCn1c2ccccc2c2cc(S(=O)(=O)Nc3ccc(OC)c(Cl)c3)ccc21
CEM (human)
  IC50: 482 nM

## CCn1c2ccccc2c2cc(NS(=O)(=O)c3cccc(OC)c3)ccc21
CEM (human)
  IC50: 789 nM

## CCn1c2ccccc2c2cc(S(=O)(=O)Nc3ccc4c(c3)OCO4)ccc21
CEM (human)
  IC50: 6250 nM

## CCn1c2ccccc2c2cc(S(=O)(=O)Nc3cc(OC)cc(OC)c3)ccc21
CEM (human)
  IC50: 974 nM

## COc1ccc(/C=C\c2cc(OC)c(OC)c(OC)c2)cc1O [COMBRETASTATIN A4]
Bel-7402 [1]
  IC50: 10 nM
DU-145
  IC50: 9.3 nM
DMS-79
  IC50: 124 nM
[2]
  IC50: 2.5 nM
MOLT-3
  IC50: 9.3 nM
CEM (human)
  IC50: 1.9 nM
PC-3
  IC50: 2.8 nM
MCF7 [3]
  IC50: 12 nM

## CCn1c2ccccc2c2cc(S(=O)(=O)Nc3cc(OC)ccc3OC)ccc21
Bel-7402 [1]
  IC50: 219 nM
DU-145
  IC50: 365 nM
[2]
  IC50: 195 nM
MOLT-3
  IC50: 49 nM
CEM (human)
  IC50: 61 nM
PC-3
  IC50: 780 nM
MCF7 [3]
  IC50: 98 nM

## CCn1c2ccccc2c2cc(NS(=O)(=O)c3cc(OC)ccc3OC)ccc21
CEM (human)
  IC50: 603 nM

## CCn1c2ccccc2c2cc(NS(=O)(=O)c3ccc(OC)cc3[N+](=O)[O-])ccc21
CEM (human)
  IC50: > 10000 nM

## CCn1c2ccccc2c2cc(S(=O)(=O)Nc3ccc(OC)c(OC)c3)ccc21
CEM (human)
  IC50: 2440 nM

## COc1cc(NS(=O)(=O)c2ccc3c(c2)c2ccccc2n3C)cc(OC)c1OC
Bel-7402 [1]
  IC50: 116 nM
DU-145
  IC50: 232 nM
DMS-79
  IC50: 2090 nM
[2]
  IC50: 70 nM
MOLT-3
  IC50: 19 nM
CEM (human)
  IC50: 46 nM
PC-3
  IC50: 116 nM
MCF7 [3]
  IC50: 70 nM

## CCn1c2ccccc2c2cc(S(=O)(=O)Nc3ccc(OC)cc3OC)ccc21
Bel-7402 [1]
  IC50: 96 nM
DU-145
  IC50: 144 nM
[2]
  IC50: 120 nM
MOLT-3
  IC50: 48 nM
CEM (human)
  IC50: 57 nM
PC-3
  IC50: 144 nM
MCF7 [3]
  IC50: 48 nM

## CCn1c2ccccc2c2cc(NS(=O)(=O)c3cccc(C#N)c3)ccc21
CEM (human)
  IC50: 1320 nM

## CCn1c2ccccc2c2cc(S(=O)(=O)Nc3ccc(OC)cc3)ccc21
CEM (human)
  IC50: > 10000 nM

## CCn1c2ccccc2c2cc(NS(=O)(=O)c3ccc(OC)cc3N)ccc21
CEM (human)
  IC50: > 10000 nM

## CCn1c2ccccc2c2cc(S(=O)(=O)Nc3cc(Cl)c(OC)cc3OC)ccc21
CEM (human)
  IC50: 67 nM

## COc1cc(OC)c(NS(=O)(=O)c2ccc3c(c2)c2ccccc2n3C)c(OC)c1
CEM (human)
  IC50: 70 nM

## CCn1c2ccccc2c2cc(S(=O)(=O)Nc3cc(C(F)(F)F)cc(C(F)(F)F)c3)ccc21
CEM (human)
  IC50: > 10000 nM

## CCn1c2ccccc2c2cc(S(=O)(=O)Nc3cc(OC)c(Cl)cc3OC)ccc21
Bel-7402 [1]
  IC50: 135 nM
DU-145
  IC50: 169 nM
[2]
  IC50: 90 nM
MOLT-3
  IC50: 67 nM
CEM (human)
  IC50: 56 nM
PC-3
  IC50: 90 nM
MCF7 [3]
  IC50: 67 nM

## CCn1c2ccccc2c2cc(S(=O)(=O)Nc3cc(OC)c(OC)c(OC)c3)ccc21
Bel-7402 [1]
  IC50: 201 nM
DU-145
  IC50: 603 nM
DMS-79
  IC50: 1900 nM
[2]
  IC50: 89 nM
MOLT-3
  IC50: 20 nM
[4]
  LD50: > 500 mg/kg
CEM (human)
  IC50: 56 nM
Bel-7402 [5]
  inhibition in vivo at 60 mg/kg: 55%
MCF7 [6]
  Activity: Active
MCF7 [7]
  Activity: Active
PC-3
  IC50: 201 nM
MCF7 [8]
  Activity: Active
MCF7 [9]
  inhibition in vivo at 100 mg/kg: 75%
MCF7 [3]
  IC50: 89 nM
MCF7 [10]
  Activity: Active

## CCn1c2ccccc2c2cc(S(=O)(=O)Nc3ccc(OC)c(N)c3)ccc21
CEM (human)
  IC50: 2200 nM

## CCn1c2ccccc2c2cc(S(=O)(=O)NCc3cc(OC)c(OC)c(OC)c3)ccc21
CEM (human)
  IC50: > 10000 nM

## COc1cc(NS(=O)(=O)c2ccc3oc4ccccc4c3c2)cc(OC)c1OC
CEM (human)
  IC50: > 10000 nM

## COc1cc([C@@H]2c3cc4c(cc3[C@H](O)[C@H]3COC(=O)[C@H]23)OCO4)cc(OC)c1OC [PODOFILOX]
Bel-7402 [1]
  IC50: 9.1 nM
DU-145
  IC50: 52 nM
DMS-79
  IC50: 23 nM
[2]
  IC50: 12 nM
MOLT-3
  IC50: 14 nM
CEM (human)
  IC50: 7.2 nM
PC-3
  IC50: 10 nM
MCF7 [3]
  IC50: 15 nM

## CCn1c2ccccc2c2cc(S(=O)(=O)Nc3ccc(F)cc3)ccc21
CEM (human)
  IC50: 2170 nM

## COc1cc(NS(=O)(=O)c2ccc3[nH]c4ccccc4c3c2)cc(OC)c1OC
CEM (human)
  IC50: 606 nM

## COc1cc(NS(=O)(=O)c2ccc3c(c2)c2ccccc2n3C)c(OC)cc1Cl
CEM (human)
  IC50: 46 nM
